According to ChEMBL document CHEMBL3875213, “Quinolines: Microwave-assisted synthesis and their antifungal, anticancer and radical scavenger properties” (Bioorg Med Chem, 2017):
Converted amounts (≈) assume the structure as drawn. The source made the active and inactive calls. The calls are words filed in the database; no cut-off is given here.

What was measured:
[1] = Antioxidant activity assessed as DPPH radical scavenging activity incubated for 30 mins under dark condition; format: functional
Procedure, shortened: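 DPPH (100 µM) in ethanolic medium, stirred 30 min in the dark, absorbance at 517 nm. Compound varied from 0 to 160 µg/mL to find the concentration scavenging 50% of radicals. Three independent experiments, each in triplicate.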

[2] = Antioxidant activity assessed as DPPH radical scavenging activity at 160 uM incubated for 30 mins under dark condition; format: functional
Procedure, shortened: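 Compound at 160 µM incubated with 100 µM DPPH in ethanolic medium, stirred in the dark for 30 min, read at 517 nm. Resveratrol as positive control. Three independent experiments, each in triplicate.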

[3] = Antioxidant activity assessed as fluorescent light-induced superoxide anion scavenging activity at 160 uM incubated for 10 mins by nitroblue tetrazolium dye based assay; format: functional
Procedure, shortened: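 Superoxide generated photochemically in 50 mM phosphate buffer pH 7.8 with 13 mM L-methionine, 75 µM nitroblue tetrazolium, 100 µM EDTA and 2 µM riboflavin. Compound at 160 µM. 10 min at 25 °C under fluorescent light; dark controls. Read at 575 nm. Resveratrol as positive control; three independent experiments in triplicate.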

[4] = system: Candida albicans; test: Antifungal activity against Candida albicans ATCC 10231 incubated for 48 hrs under dark condition by broth microdilution assay; format: functional; conditions: ATCC 10231, 48 h
Procedure, shortened: (§1)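 Broth microdilution per CLSI M27-A3 in RPMI-1640. Inocula adjusted to 1-5 x 10^3 CFU/mL. Stocks in DMSO (≤1%), final 3.9-250.0 µg/mL. Incubated 48 h at 30 °C in a moist, dark chamber, read at OD 405. % inhibition computed from growth and sterility control wells, run in triplicate. MIC80/MIC50 taken from four-parameter logistic concentration-response curves; amphotericin B as positive control.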

[5] = system: Candida albicans; test: Growth inhibition of Candida albicans ATCC 10231 at 3.9 ug/ml incubated for 48 hrs under dark condition by broth microdilution assay relative to amphotericin B; format: functional; conditions: ATCC 10231, 48 h, read-out: GI
Procedure, shortened: (§2)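 Yeast broth microdilution (CLSI M27-A3), RPMI-1640, inoculum 1-5 x 10^3 CFU/mL, DMSO ≤1%, 48 h at 30 °C in a moist, dark chamber. […]. Triplicate; amphotericin B as positive control.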

[6] = system: Candida albicans; test: Growth inhibition of Candida albicans ATCC 10231 at 7.81 ug/ml incubated for 48 hrs under dark condition by broth microdilution assay relative to amphotericin B; format: functional; conditions: ATCC 10231, 48 h, read-out: GI; procedure, shortened: as §2
[7] = system: Candida albicans; test: Growth inhibition of Candida albicans ATCC 10231 at 125 ug/ml incubated for 48 hrs under dark condition by broth microdilution assay relative to amphotericin B; format: functional; conditions: ATCC 10231, 48 h, read-out: GI; procedure, shortened: as §2
[8] = system: Candida albicans; test: Growth inhibition of Candida albicans ATCC 10231 at 15.62 ug/ml incubated for 48 hrs under dark condition by broth microdilution assay relative to amphotericin B; format: functional; conditions: ATCC 10231, 48 h, read-out: GI; procedure, shortened: as §2
[9] = system: Candida albicans; test: Growth inhibition of Candida albicans ATCC 10231 at 62.5 ug/ml incubated for 48 hrs under dark condition by broth microdilution assay relative to amphotericin B; format: functional; conditions: ATCC 10231, 48 h, read-out: GI; procedure, shortened: as §2
[10] = system: Candida albicans; test: Growth inhibition of Candida albicans ATCC 10231 at 250 ug/ml incubated for 48 hrs under dark condition by broth microdilution assay relative to amphotericin B; format: functional; conditions: ATCC 10231, 48 h, read-out: GI; procedure, shortened: as §2
[11] = Antioxidant activity assessed as fluorescent light-induced superoxide anion scavenging activity incubated for 10 mins by nitroblue tetrazolium dye based assay; format: functional
Procedure, shortened: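 Riboflavin/light superoxide system: 50 mM phosphate pH 7.8, 13 mM L-methionine, 75 µM NBT, 100 µM EDTA, 2 µM riboflavin, compound 0-200 µg/mL. Fluorescent light for 10 min at 25 °C, dark controls, scavenging measured at 575 nm. Resveratrol as reference.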

[12] = Antifungal activity against Cryptococcus neoformans ATCC 32264 incubated for 48 hrs under dark condition by broth microdilution assay; format: functional; procedure, shortened: as §1
[13] = system: Candida albicans; test: Growth inhibition of Candida albicans ATCC 10231 at 31.25 ug/ml incubated for 48 hrs under dark condition by broth microdilution assay relative to amphotericin B; format: functional; conditions: ATCC 10231, 48 h, read-out: GI; procedure, shortened: as §2
[14] = Antiproliferative activity against human CCD-19Lu cells after 24 hrs by MTT assay; format: cell-based
Procedure, shortened: (§3)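 Cells grown in medium with 10% foetal bovine serum and 1% L-glutamine at 37 °C, 5% CO2, seeded at 1 x 10^5 cells/well. Exposed to compound at 1.0-1,000 µg/mL for 24 h. MTT added, absorbance read at 540 nm 3 h later. IC50 obtained by non-linear regression of viability data.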

[15] = system: NCI-H226; test: Selectivity index, ratio of IC50 for human CCD-19Lu cells to IC50 for human NCI-H226 cells; format: functional
Procedure, shortened: (§4)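 Selectivity index equals IC50 in non-tumour CCD 19-Lu lung fibroblasts divided by IC50 in the tumour line. Both IC50s come from the 24 h MTT assay (read at 540 nm) over 1.0-1,000 µg/mL.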

[16] = Antiproliferative activity against human NCI-H226 cells harboring TP53 mutant after 24 hrs by MTT assay; format: functional, cell-based; conditions: NCI-H226, 24 h; procedure, shortened: as §3
[17] = Selectivity index, ratio of IC50 for human CCD-19Lu cells to IC50 for human Hep2C cells; format: functional; procedure, shortened: as §4
[18] = Antiproliferative activity against human Hep2C cells after 24 hrs by MTT assay; format: functional, cell-based; procedure, shortened: as §3

Structure (SMILES)	SC50 [1]	Activity [2]	Activity [3]	MIC50 [4]	MIC80 [4]	inhibition of growth at 3.9 µg/mL [5]	inhibition of growth at 7.81 µg/mL [6]	inhibition of growth at 125 µg/mL [7]	inhibition of growth at 15.62 µg/mL [8]	inhibition of growth at 62.5 µg/mL [9]	inhibition of growth at 250 µg/mL [10]	SC50 [11]	MIC50 [12]	MIC80 [12]	inhibition of growth at 31.25 µg/mL [13]	IC50 [14]	Ratio IC50 [15]	IC50 [16]	Ratio IC50 [17]	IC50 [18]
O=[N+]([O-])c1ccc2nc(-c3ccccc3)cc(-c3ccccc3)c2c1	104 µM	45 to 55%	Active	> 250 µg/mL	> 250 µg/mL	0%	0%	15.4%	0%	5.93%	36.1%	> 250 µM	125 µg/mL (≈ 383 µM)	250 µg/mL (≈ 766 µM)	1.57%	–	–	–	–	–
Brc1ccc2nc(C3CCCCC3)cc(-c3ccccc3)c2c1	118 µM	45 to 55%	Active	250 µg/mL (≈ 682 µM)	> 250 µg/mL	0%	0%	11.3%	0%	3.29%	37.2%	> 250 µM	250 µg/mL (≈ 682 µM)	> 250 µg/mL	1.49%	490 µM	5	91 µM	–	–
c1ccc(-c2cc(-c3ccccc3)c3c4c(ccc3n2)OCO4)cc1	–	–	Active	> 250 µg/mL	> 250 µg/mL	0%	0%	13.5%	3.62%	8.77%	24.2%	–	31.2 µg/mL (≈ 95.9 µM)	250 µg/mL (≈ 768 µM)	5.74%	354 µM	8	40 µM	0	951 µM
N#Cc1ccc2nc(-c3ccccc3)cc(-c3ccccc3)c2c1	19.5 µM	70 to 85%	Active	250 µg/mL (≈ 816 µM)	> 250 µg/mL	0%	8.25%	39%	9.26%	19.7%	69.9%	220 µM	125 µg/mL (≈ 408 µM)	250 µg/mL (≈ 816 µM)	12.7%	–	–	–	–	–
N#Cc1ccc(-c2cc(-c3ccccc3)c3cc(Br)ccc3n2)cc1	–	–	Active	> 250 µg/mL	> 250 µg/mL	0%	0%	4.86%	0%	2.54%	5.75%	–	> 250 µg/mL	> 250 µg/mL	2.44%	–	–	–	–	98.8 µM
O=[N+]([O-])c1cccc(-c2cc(-c3ccccc3)c3cc(Br)ccc3n2)c1	–	35 to 40%	–	> 250 µg/mL	> 250 µg/mL	0%	0%	5.11%	3.43%	4.99%	9.14%	–	> 250 µg/mL	> 250 µg/mL	4.86%	–	–	8.5 µM	–	–
COc1cc2nc(-c3ccccc3)cc(-c3ccccc3)c2c(OC)c1OC	18.9 µM	70 to 85%	Active	125 µg/mL (≈ 337 µM)	125 µg/mL (≈ 337 µM)	0%	6.81%	86.7%	6.76%	20.7%	100%	> 250 µM	7.8 µg/mL (≈ 21 µM)	15.6 µg/mL (≈ 42 µM)	8.13%	–	–	–	–	–
O=[N+]([O-])c1ccc2c(-c3ccccc3)cc(-c3ccccc3)nc2c1	–	–	–	250 µg/mL (≈ 766 µM)	> 250 µg/mL	3.42%	4.97%	38.5%	7.07%	19.8%	54.8%	–	125 µg/mL (≈ 383 µM)	> 250 µg/mL	10.6%	–	–	559 µM	–	–
Oc1ccc2nc(-c3ccccc3)cc(-c3ccccc3)c2c1	> 250 µM	70 to 85%	Active	250 µg/mL (≈ 841 µM)	> 250 µg/mL	0%	0%	3.51%	0%	0%	12.2%	> 250 µM	125 µg/mL (≈ 420 µM)	250 µg/mL (≈ 841 µM)	0%	–	–	–	–	–
